From PubChem
An excerpt weighted towards active compounds, which were near 4.2% of everything screened.
M18AAP inhibitor: PfM18AAP inhibitors, malaria aminopeptidase, primary screen, biochemical, QFRET, recombinant enzyme; M18 aspartyl aminopeptidase (Plasmodium falciparum 3D7); H-Glu-NHMec fluorogenic cleavage; inhibition, % at 7.35 µM; actives 1.2% (n = 290,000);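 active means inhibition above the campaign mean inhibition over all tested compounds plus 3 SD, cut at about 28% in these data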;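 further: 0% = plate median of test compound wells and 100% = 2 mM ZnCl2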
HDAC3 inh: HDAC3 deacetylase inhibitors, primary screen, biochemical, fluorescence, cell-free homogeneous | Histone deacetylase 3 (Homo sapiens), O15379 | recombinant HDAC3, fluorogenic peptide/trypsin coupled | inhibition, % at 8.3 µM | actives 0.15% (n = 320,000); in the data active means inhibition above about 26%, passing the limit was not always enough
Target sequence (O15379 whole entry, looked up): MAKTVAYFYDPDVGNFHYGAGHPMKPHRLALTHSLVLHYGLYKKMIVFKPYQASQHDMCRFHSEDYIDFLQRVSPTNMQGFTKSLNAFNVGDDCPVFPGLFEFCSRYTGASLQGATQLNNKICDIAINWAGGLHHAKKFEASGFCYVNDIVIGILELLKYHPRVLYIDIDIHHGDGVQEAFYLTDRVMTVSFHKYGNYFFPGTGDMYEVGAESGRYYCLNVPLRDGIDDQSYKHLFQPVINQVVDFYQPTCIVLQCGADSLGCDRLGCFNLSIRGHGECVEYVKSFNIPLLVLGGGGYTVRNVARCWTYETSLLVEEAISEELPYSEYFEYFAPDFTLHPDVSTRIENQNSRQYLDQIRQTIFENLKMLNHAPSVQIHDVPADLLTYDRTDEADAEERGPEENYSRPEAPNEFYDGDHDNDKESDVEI
GAA850 FXN act: FXN promoter activators, primary screen, cell-based, luciferase luminescence, HEK293 lucGAA850. actives 0.56% (n = 360,000). AID 540364, 2011. HEK293 lucGAA850 FXN promoter luciferase reporter, 24 h; percent of 10 µM SAHA response. activation, % at 6 µM;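 active means activation above the average of all compounds screened plus 3 SD, cutoff fixed separately per campaign, cut at about 7.5% in these data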;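 further: 0% = DMSO wells and 100% = 10 µM SAHA wells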
SENP1 FRET inh: human SENP1 catalytic domain inhibitors, primary screen, biochemical, FRET, uHTS. Sentrin-specific protease 1 (Homo sapiens), Q9P0U3. actives 0.21% (n = 360,000). AID 624204, 2012. recombinant SENP1 catalytic domain, CyPet-SUMO1-YPet FRET cleavage. inhibition, % at 10 µM;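 active means inhibition at least 30% at 10 µM, raw YFP signal under a set limit, fluorescence ratio 0.5 to 1.5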;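 further: 0% = enzyme with DMSO and 100% = no enzyme wells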
Target sequence (Q9P0U3 419-644 limits assumed): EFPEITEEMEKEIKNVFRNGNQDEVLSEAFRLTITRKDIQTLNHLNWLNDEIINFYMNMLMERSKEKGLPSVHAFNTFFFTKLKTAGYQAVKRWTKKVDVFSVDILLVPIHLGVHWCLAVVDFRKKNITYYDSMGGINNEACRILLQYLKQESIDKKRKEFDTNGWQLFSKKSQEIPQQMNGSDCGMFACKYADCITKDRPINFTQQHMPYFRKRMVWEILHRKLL
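Controls: no-enzyme wells low, DMSO-plus-enzyme wells high control. Test system: human recombinant His6-tagged SENP1 catalytic domain enzyme. Reagent: SFCypet-SUMO1-SFYpet FRET protein substrate, 25 nM final. Doses: one dose per compound, 10 µM, 0.5% DMSO. Detection: FRET, CFP and YFP emission. Timing: 50 min reaction at room temperature.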
AHR act: AHR activators, primary screen, cell-based, luminescence, luciferase reporter, human; Aryl hydrocarbon receptor (Homo sapiens), P35869; AHR-responsive luciferase reporter cells; activation, % at 5 µM; actives 2.5% (n = 320,000); in the data active means activation above about 47%;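 further: 0% = vehicle wells and 100% = reference agonist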
CTSL1 counter: Fasciola hepatica cathepsin L1 inhibitors, primary screen, counter-screen for PFM18AAP inhibitor project, biochemical, QFRET, fluorogenic peptide substrate; inhibition, % at 5.96 µM; recombinant F. hepatica cathepsin L1, Z-Leu-Arg-MCA fluorescence; actives 0.49% (n = 300,000);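 active means inhibition above the mean of all tested compounds plus 3 SD, set per screening campaign, cut at about 17% in these data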;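 further: 0% = plate median of test compound wells and 100% = 1 µM Z-Phe-Ala-diazomethylketone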
GAA30 counter: GAA30 FXN promoter activators, confirmation, counter-screen for GAA850 frataxin promoter activator project, cell-based, luminescence, HEK293, lucGAA30, triplicate; HEK293 lucGAA30 FXN promoter luciferase, 24 h; DMSO = 0%, 5 µM ipriflavone = 100%; shares compounds with GAA850 FXN act; actives 66% (n = 1,900); AID 588350, 2011; activation, % at 6 µM;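 active means mean activation above the mean of solvent-only control wells plus 3 SD, cut at about 22% in these data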;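 further: counterscreen of GAA850 promoter hits where activity marks nonselective or luminescence artifacts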
FXN GAA850 conf: FXN GAA850 promoter activators in reporter cells, confirmation, cell-based, luminescence, HEK293 lucGAA850, triplicate | activation, % at 6 µM | shares compounds with GAA850 FXN act | actives 86% (n = 1,900) | AID 588351, 2011 | HEK293 lucGAA850 FXN promoter luciferase reporter, 24 h; 100% = activation by SAHA;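 active means mean activation above a set limit taken from the primary screen, cut at about 8% in these data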;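 further: 0% = DMSO wells and 100% = 10 µM SAHA wells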
An asterisk follows results filed as active; ? = inconclusive; · = no result given.

SMILES	M18AAP inhibitor	HDAC3 inh	GAA850 FXN act	SENP1 FRET inh	AHR act	CTSL1 counter	GAA30 counter	FXN GAA850 conf
O=C(c1ccc(-c2cccc(Cl)c2Cl)o1)N1CCOCC1	5.1	7.0	8.8*	-0.1	16.0	4.0	108.0*	39.1*
Cc1ccc(C(=O)Oc2oc(-c3ccco3)nc2C=Nc2ccccc2)cc1	-2.1	·	·	·	·	·	·	·
Cc1ccccc1-c1cc2nc(NCc3ccc(N(C)C)cc3)n(C)c(=O)c2s1	·	·	1.0	1.1	·	·	·	·
COc1cccc(C2N(c3cccc(Cl)c3)C(=O)C3CCCN32)c1 (centres undefined)	-10.1	-4.7	1.5	0.0	2.7	-2.4	·	·
COc1cc(/C=N/N(C)C)cc(Br)c1O	11.9	3.8	0.4	1.1	1.7	-1.1	·	·
CCOc1ccc(-c2[nH]ncc2Oc2ccccc2OCC)c(O)c1	-0.5	?	-0.8	-0.3	42.3	2.0	·	·
FC(F)(F)c1ccccc1Cc1c(-c2ccccc2)nc2ccc(Br)cn12	·	·	·	20.0	·	·	·	·
COc1ccc(S(=O)(=O)Nc2ccccc2OC)cc1C	-0.4	6.0	8.9*	-0.5	1.2	-2.0	10.5	7.2
Oc1ccccc1/C=N/N1CCCCC1	2.2	4.3	1.0	0.6	-3.2	-2.8	·	·
Nc1ccc(-c2nc3ncccc3o2)c(Cl)c1	0.9	-5.1	8.7*	-19.8	2.0	0.8	108.2*	41.4*
Cc1c(CCC(=O)NCC(=O)O)c(=O)oc2cc3occ(-c4ccccc4)c3cc12	-2.2	6.9	9.4*	-0.8	·	·	2.4	0.8
O=C(Cn1nc(-c2ccc(N3CCOCC3)c([N+](=O)[O-])c2)c2ccccc2c1=O)N1CCCCC1	-13.6	2.0	8.3*	0.2	4.0	-1.2	38.1*	14.2*
CCOC(=O)CSc1nnc([C@H](Cc2ccccc2)NC(=O)OC(C)(C)C)o1	-5.7	-0.5	2.9	2.1	-1.3	-0.7	·	·
COc1ccc(N2C(=O)CS(=O)C(c3ccccc3)C2=O)cc1 (centres undefined)	-102.1	0.1	5.2	0.4	3.3	-13.7	·	·
CN(C)CCn1c(=O)n(-c2cccc(Cl)c2)c(=O)c2c3c(sc21)CCCCC3	7.2	2.1	13.4*	-0.1	-0.7	-1.1	21.9*	13.4*
O=C(NC1=NN(c2ccccc2)CC1)Nc1ccccc1F	-4.3	6.8	8.5*	0.6	2.0	3.7	45.5*	18.2*
Cc1cc2nc3ccc(N(C)C)cc3nc2cc1N	·	9.3	7.8*	71.8	11.4	-2.3	119.3*	34.3*
COc1ccc(Cc2c(-c3ccc(OC)c(OC)c3)nc3cc(C)c(Br)c(C)n23)c(C)c1	·	·	·	-0.8	·	·	·	·
ClC(/C=N/n1cnnc1)=C/c1ccccc1	31.7*	1.4	7.8*	1.0	0.4	-3.8	58.6*	30.3*
COc1ccc(-c2oc3c(c2C#CC(C)(C)O)C(OC)CCC3)cc1 (centres undefined)	·	·	·	-7.9	·	·	·	·
CCOc1ccc(OCCC(=O)OCC(=O)N2CCN(S(=O)(=O)c3ccc(C)cc3C)CC2)cc1	·	·	-1.3	2.2	·	·	·	·
COc1ccc(N2C(=O)C3CCCN3C2c2cccc(Br)c2)cc1 (centres undefined)	0.8	-1.7	12.1*	1.8	0.9	-1.5	18.7	8.8*
Cn1ccnc1C(O)c1ccc(OCc2ccccc2)cc1 (centres undefined)	4.2	-5.9	7.7*	1.5	3.5	0.3	57.8*	18.0*
CC(C)Nc1oc(-c2cccc3ccccc23)nc1C#N	1.9	-148.9	8.6*	-27.9	25.3	4.2	96.6*	35.7*
CCc1cccc(CC)c1NC(=O)/C(C#N)=C/c1ccccc1C(F)(F)F	-1.7	3.7	8.0*	1.1	0.9	-1.4	-12.1	13.0*
SMILES	M18AAP inhibitor	HDAC3 inh	GAA850 FXN act	SENP1 FRET inh	AHR act	CTSL1 counter	GAA30 counter	FXN GAA850 conf
Cc1ccc(O)c(NC(=O)CCC2CCCCC2)c1	2.0	-1.0	8.3*	2.6	-1.4	1.9	91.2*	34.7*
NC(=O)C1CC(=O)N(c2ccc(OCc3ccc(Cl)cc3)cc2)C1 (centres undefined)	-2.1	-2.2	8.3*	3.3	0.0	1.1	74.4*	25.5*
COc1ccc(NC(=O)CSCC(=O)Nc2ccc(C)c(S(=O)(=O)N3CCCCCC3)c2)cc1	·	0.6	0.6	-0.8	-6.0	-6.1	·	·
Fc1ccc(Nc2ccnc(Nc3ccc(F)cc3)n2)cc1	-4.8	6.3	8.4*	-1.9	25.9	-1.3	106.8*	34.1*
Clc1ccc(-c2csc(N3CCN(c4ccccc4)CC3)n2)cc1	-1.8	·	1.8	4.0	5.7	-1.0	·	·
CC(=O)Nc1ccc(C2=NN(CC#N)C(=O)SC2)cc1	5.4	-1.7	-0.2	-2.7	2.4	-0.3	·	·
COc1ccc(NC(=O)Nc2cccc3c2O[C@@H](CN(C)S(=O)(=O)c2cn(C)cn2)[C@@H](C)CN([C@H](C)CO)C3=O)cc1	·	0.3	0.5	0.5	0.3	·	·	·
COC(=O)[C@]12CCCCC=C1N(CCC1=CCCCC1)C(=O)[C@H](CC(=O)NCCCCc1ccccc1)C2	·	·	·	2.8	·	·	·	·
CC1(C)Cc2c(sc(NC(=O)/C=C/C(=O)O)c2C#N)CO1	-14.3	6.9	0.8	2.3	1.0	-1.4	·	·
O=C(CSc1ncn[nH]1)Nc1c(F)cc(F)cc1Br	8.3	2.4	13.9*	2.2	-2.0	-3.9	4.1	0.4
